Screening data deposited in PubChem by several laboratories.
RanGTP-Imp inh – inhibitors of RanGTP-importin-beta interaction, primary screen, biochemical, FRET, CFP-Ran, YFP-importin-beta, homogeneous; Ran GTPase (GTP-bound) - importin-beta complex; cell-free CFP-Ran/YFP-importin-beta FRET ratio; AID 2216, 2009; inhibition, % (no concentration beside the values); 1.1% of 300,000 active;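 active = more than half of the replicate wells show a fall in the fluorescence ratio signal beyond about 16%, limit read from the data, passing the limit was not always enough; inconclusive = exactly half of the replicate wells pass the set limit; inactive = fewer than half of replicates pass the limit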;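 also: 0% = DMSO wells and 100% = Ran loaded with GDP instead of GTP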
Runt-SMMHC FRET – inhibitors of RUNX1 Runt–CBFb-SMMHC binding, primary screen, biochemical, FRET, Cerulean-Runt, Venus-CBFb-SMMHC, uHTS; Runt-related transcription factor 1 (Homo sapiens) + Core-binding factor subunit beta …; Cerulean-Runt/Venus-CBFb-SMMHC FRET ratio 530/480, 1 h; inhibition, % at 20 µM; 0.74% of 220,000 active; AID 1434, 2008;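 active = mean inhibition across duplicate retests at 20 µM reaching about 50%, limit read from the data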;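 also: 0% = DMSO wells and 100% = wells with excess untagged CBFb-SMMHC; inhibitors lower the FRET ratio by blocking Runt binding to CBFb-SMMHC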
Target sequence (Q01196 whole entry, looked up): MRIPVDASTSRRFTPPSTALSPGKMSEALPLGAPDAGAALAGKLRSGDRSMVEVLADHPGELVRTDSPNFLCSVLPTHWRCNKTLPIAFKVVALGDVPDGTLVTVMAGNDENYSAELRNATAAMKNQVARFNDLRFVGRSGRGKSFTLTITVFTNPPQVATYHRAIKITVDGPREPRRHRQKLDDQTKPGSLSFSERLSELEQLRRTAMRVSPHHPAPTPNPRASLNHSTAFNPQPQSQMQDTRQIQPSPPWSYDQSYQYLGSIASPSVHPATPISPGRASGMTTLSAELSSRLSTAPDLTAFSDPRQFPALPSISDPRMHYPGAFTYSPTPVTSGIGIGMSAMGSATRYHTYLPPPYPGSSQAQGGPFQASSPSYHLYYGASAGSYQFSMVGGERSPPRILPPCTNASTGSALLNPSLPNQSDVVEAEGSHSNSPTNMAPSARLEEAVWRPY
Target sequence (Q13951 whole entry, looked up): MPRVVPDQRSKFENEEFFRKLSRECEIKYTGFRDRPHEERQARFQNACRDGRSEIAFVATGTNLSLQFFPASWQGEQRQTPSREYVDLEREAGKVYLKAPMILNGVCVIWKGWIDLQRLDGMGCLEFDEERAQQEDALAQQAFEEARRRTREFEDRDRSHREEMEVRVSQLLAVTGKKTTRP
CaV13 FRET inh – Primary screen for inhibitors of IQ motif and Ca2+-dependent inactivation inhibitor domain binding in CACNA1D, Förster resonance energy transfer in living cells, … | 0.098% of 340,000 active | HEK cells, CFP/YFP FRET ICDI-IQ, plate reader, 10 min; percent FRET-ratio fall versus neutral wells | inhibition, % at 12.3 µM;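 active = mean replicate inhibition of at least 30% and at least 1% of replicates passing that level; inconclusive = only one of the two criteria is met; inactive = neither criterion is met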;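 also: 0% = median of the neutral control wells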
Runt-CBFb FRET – inhibitors of RUNX1 Runt–CBFb binding, primary screen, biochemical, FRET, Cerulean-Runt, Venus-CBFb, uHTS | Runt-related transcription factor 1 (Homo sapiens) + Core-binding factor subunit beta … | Cerulean-Runt/Venus-CBFb FRET ratio 530/480, 1 h | inhibition, % at 20 µM | 0.46% of 220,000 active | AID 1496, 2009;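 active = inhibition over about 50% at 20 µM in the single-dose screen, limit read from the data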;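 also: 0% = DMSO wells and 100% = excess unlabeled CBFb competitor control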
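test system = Cerulean-tagged RUNX1 Runt domain (FRET donor) fusion protein | reagent = Venus-CBFb binding partner, 100 nM | incubation = protein complex preformed 1 h, compound exposure 1 h, room temperature, dark | detection = FRET fluorescence | read-out basis = loss of energy transfer signal | controls = 5 µM unlabeled CBFb as full-inhibition high control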
Hck-Nef inh – inhibitors of Nef-activated human Hck kinase, primary screen, biochemical, Z-Lyte FRET, 384-well, Hck-YEEI; AID 463187, 2010; 0.68% of 220,000 active; Recombinant Hck-YEEI plus Nef, Z-Lyte FRET kinase assay; inhibition, % at 20 µM;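 active = Hck-Nef kinase inhibition above about 50%, limit read from the data; inactive = inhibition below that limit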;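 also: 0% = DMSO with Hck plus Nef and 100% = Hck alone without Nef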
* hit, by the source's call; ? = inconclusive; nt = not tested or not shown; + = active, no number; ! = repeats disagree. This is a sample that favours compounds with a hit; in the whole collection about 1.5% have one here.

SMILES | RanGTP-Imp inh | Runt-SMMHC FRET | CaV13 FRET inh | Runt-CBFb FRET | Hck-Nef inh
Cc1ccc(/C=C\c2nccc3c2[nH]c2ccccc23)cc1 | -3.4 | 27.5 | -29.3 | 10.4 | 59.2*
Cc1cccc(N=C2NC(=O)/C(=C/C=C/c3ccco3)S2)c1 | -4.9 | -14.2 | -1.8 | 4.7 | 28.9
COc1ccc(OC)c(N2C(=O)CC(Cc3ccc(Cl)cc3)C2=O)c1 (stereo unspecified) | -3.0 | 0.5 | 0.1 | -2.2 | 6.6
CCCC(=O)c1cc2cc(Cl)ccc2oc1=O | -0.8 | 1.3 | -4.1 | -0.7 | 1.8
CC(NC(=O)C1CSC2(C)CCC(=O)N12)c1ccccc1Cl (stereo unspecified) | 0.0 | nt | -16.7 | nt | nt
CCOc1ccc(C2C(C#N)=C(N)Oc3cc(O)ccc32)cc1OCC (stereo unspecified) | 50.7* | nt | 57.7* | nt | nt
CN1C(=O)c2cccc3c(S(=O)(=O)N(C)C)ccc1c23 | 18.7* | nt | -6.7 | nt | nt
COCC(C)NC(=O)c1cc2c(ccc3ccccc32)oc1=O (stereo unspecified) | 29.4* | nt | -3.9 | nt | nt
CNC(=O)c1cc2c(ccc3ccccc32)o1 | ? | 0.7 | -15.1 | -0.5 | 10.9
CC(C)Cn1nc(NC(=O)C2CCCO2)c2cc3ccccc3nc21 (stereo unspecified) | 27.2* | 38.6 | 2.4 | 20.7 | 28.5
CCn1c(SCC(=O)Nc2ccccc2OC)nnc1-c1cnccn1 | -5.7 | -0.9 | -3.8 | -1.6 | 0.3
COC(=O)Cc1[nH]nc2c1C(c1c[nH]c3ccccc13)C(C#N)=C(N)O2 (stereo unspecified) | 45.4* | 2.3 | -3.5 | 11.5 | 5.9
Cc1ccc(C)c(-n2c(=O)c(C#N)cc3c(=O)n4ccccc4nc32)c1 | 107.6* | 89.6* | 2.4 | 3.0 | +
CN1CCc2c(sc(NC(=O)CS(=O)(=O)c3ccc(F)cc3)c2C(N)=O)C1 | 163.0* | nt | -6.1 | nt | nt
Cc1cccn2c(=O)c3cc(C(=O)NC4CCCCC4)c(=N)n(CCN4CCOCC4)c3nc12 | 112.7* | 127.7* | 0.7 | 97.1* | 17.1
Cc1cc(C)cc(N=Cc2c(O)c3ccccc3oc2=O)c1 | -4.8 | 87.0* | -9.6 | 3.4 | 18.0
CC(=O)Oc1ccc(C(=O)NCc2ccc3c(c2)OCO3)cc1 | -1.6 | nt | -0.6 | nt | nt
COc1ccc2nc(C)cc(SCC(=O)NNC(=O)COc3ccc(C)cc3)c2c1 | 5.2 | -8.0 | -4.5 | -3.5 | -0.8
Cc1[nH]n(-c2ccccc2)c(=O)c1C=Nc1ccc2[nH]c(=O)[nH]c2c1 | 1.7 | -10.6 | -2.5 | -0.8 | 1.2
CCCCCCCc1nc2c(=O)n(C)c3ccccc3c2o1 | ? | -2.5 | -3.1 | -10.5 | 2.5
COc1ccc(OC)c(N2C(=O)CC(Cc3cc(C)cc(C)c3)C2=O)c1 (stereo unspecified) | 31.2* | 1.0 | -5.5 | -5.2 | 7.3
N=c1c(C(=O)NC2CCCCC2)cc2c(=O)n3ccccc3nc2n1CC1CCCO1 (stereo unspecified) | 171.5* | nt | 1.6 | nt | nt
CCCn1c(-c2cccs2)nc2nc3ccccc3nc21 | 5.1 | 131.4* | nt | 40.1 | 47.0
CN1CCc2c(sc3c2C(=O)NC(c2ccc(-c4cccc(Cl)c4)o2)N3)C1 (stereo unspecified) | 102.6* | 85.4* | nt | 115.1* | 2.9
Cc1nn(C(=O)c2cccs2)c(C)c1CN1C(=O)c2ccccc2C1=O | 1.4 | -1.1 | -7.3 | -1.8 | 12.4
SMILES | RanGTP-Imp inh | Runt-SMMHC FRET | CaV13 FRET inh | Runt-CBFb FRET | Hck-Nef inh
CCCCC(=O)NNC(=S)NC(=O)c1cccc([N+](=O)[O-])c1 | -0.7 | 9.5 | -3.7 | 29.9 | 1.3
NC(=O)c1cccc2c3c([nH]c12)CCCC3 | 84.9* | 4.0 | nt | 1.0 | 28.9
CCOc1ccccc1NC(=O)c1cc2ccccc2oc1=O | 4.2 | nt | 0.3 | nt | nt
N#CC(C#N)=C1C=C2C=C(N3CCCCC3)CCC2CC1 (stereo unspecified) | nt | 77.2* | nt | -50.4 | 2.4
Cc1cc(C)nc(N(C#N)Cc2cccc(Cl)c2)n1 | 50.6* | -1.1 | -3.9 | 0.4 | 20.2
CCN1CCc2c(sc(NC(=S)NC(=O)c3ccccc3)c2C#N)C1 | 140.8* | -14.1 | nt | 11.7 | -0.6
CC(C)C(C(=O)O)N1C(=O)/C(=C/c2cccn2C)SC1=S (stereo unspecified) | nt | -68.1 | -5.2 | -43.5 | 2.6
Cc1ccc(-c2nc3ccc(C(=O)O)cc3nc2-c2ccc(C)cc2)cc1 | 0.5 | 6.4 | -8.9 | nt | 3.4
O=Cc1cn(CC(=O)N2CCCCC2)c2ccccc12 | -2.1 | 1.4 | -15.7 | -3.1 | 3.6
CC(=O)N1CCc2c(sc(NC(=O)CN3C(=O)CCC3=O)c2C(N)=O)C1 | 23.3* | 20.8 | -5.1 | 6.2 | 2.4
COc1ccc(-c2cc3ccc(O)cc3oc2=O)cc1 | 127.6* | nt | 3.6 | nt | nt
O=S(=O)(c1cccc(Br)c1)N1CCN(c2ccnc3cc(Cl)ccc23)CC1 | -1.4 | nt | -4.8 | nt | nt
CCN(CC)S(=O)(=O)c1ccc(NC(=O)CSc2nc3nc(C)cc(C)c3c(=O)[nH]2)cc1 | nt | nt | -5.9 | nt | nt
COc1ccccc1NC(=O)CNC(=O)c1ccccc1C | 24.5* | 0.3 | -10.7 | 1.3 | -0.9
O=C(CCS(=O)(=O)c1ccc(Br)s1)NCc1ccc2c(c1)OCO2 | 5.3 | 2.2 | -6.8 | 0.4 | -1.0
Cc1nn(-c2ccccc2)c(C)c1NC(=O)COC(=O)c1cc([N+](=O)[O-])ccc1NCCO | 4.9 | nt | -2.6 | nt | nt
O=C(c1ccco1)N1CCN(C(c2ccccc2)c2nnnn2Cc2cccs2)CC1 (stereo unspecified) | ? | -0.1 | -4.4 | -0.6 | -0.3
O=c1oc2c(CN3CCOCC3)c(O)c(Cl)cc2c2c1CCC2 | nt | 176.4* | 2.1 | 103.9* | 157.8*
N#Cc1c(N)n(-c2ccccc2N)c2nc3ccccc3nc12 | 3.0 | 7.4 | -15.4 | 9.2 | 24.5
Cn1c2ccccc2c(=O)c2ccc(C#Cc3ccccn3)cc21 | 96.7* | nt | 3.2 | nt | nt
CCOCCCNC(=O)C(c1ccccc1)N(Cc1cccs1)C(=O)CNC(=O)c1ccccc1 (stereo unspecified) | -3.6 | 3.9 | -1.6 | -1.2 | 2.6
Cc1cccn2c(=O)c3cc(C(=O)NC4CCCC4)c(=N)n(C4CCCC4)c3nc12 | 180.0* | 62.6* | nt | 18.4 | 65.6*
Cc1cnc(NC(=O)c2ccc(OCC3CCCO3)cc2)s1 (stereo unspecified) | 1.5 | 1.3 | -6.5 | 0.9 | 58.7*
CCOC(=O)N1CCN(c2nc(-c3ccccc3)c3cc(C)ccc3n2)CC1 | 18.2* | nt | -14.2 | nt | nt
O=C(Nc1ccc2nc3n(c(=O)c2c1)CCCC3)c1cccnc1Cl | -5.0 | nt | -2.2 | nt | nt
Cc1c(Cl)cnc(NC(=O)COC(=O)/C=C/c2ccco2)c1Cl | nt | nt | -6.6 | nt | nt
Cn1c(=O)c(C(=O)COC(=O)c2cc(-c3ccco3)nc3ccccc23)c(N)n(Cc2ccccc2)c1=O | 4.8 | -17.8 | nt | -3.3 | 61.3*
Cc1ccc(C(=O)Cn2nnc(-c3cccs3)n2)cc1 | 0.9 | -2.4 | -5.1 | -1.3 | 30.1
CC1CCN(C(=O)CSc2nc3ccccc3s2)CC1 | 28.1* | 2.4 | -4.5 | 2.8 | -19.5
